Laboratory results taken from ChEMBL document CHEMBL2331265, “Physangulidine A, a withanolide from Physalis angulata, perturbs the cell cycle and induces cell death by apoptosis in prostate cancer cells” (2013).
Calls of active or inactive are those of the source. The calls are words filed in the database; no cut-off is given here.

Columns and labels:
DU-145 [1] = test: Induction of apoptosis in human DU145 cells assessed as early apoptotic cells at 10 uM after 48 hrs using annexin V and propidium iodide staining by flow cytometric analysis relative to control; format: functional
Outline: (§1)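 DU145 plated at 2 × 10^5 per well and adhered 18 h. Then 5 or 10 μM compound, DMSO or untreated, for 24, 48 or 72 h. Trypsinized, PBS-washed, stained with annexin V-FITC plus propidium iodide. By flow cytometry, quadrants scored as viable, apoptotic (annexin+/PI−), necrotic (PI+ only) or late apoptotic/necrotic (double positive).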

DU-145 [2] = test: Induction of apoptosis in human DU145 cells assessed as necrotic cells at 10 uM after 48 hrs using annexin V and propidium iodide staining by flow cytometric analysis relative to control; format: functional; outline: as §1
DU-145 [3] = test: Induction of apoptosis in human DU145 cells assessed as DNA fragmentation formation at 10 uM after 48 to 72 hrs […]; format: functional, cell-based
Outline: (§2)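 Cells (2 × 10^6, adherent plus floating) collected after 10 μM compound or DMSO. Lysed in 1% NP-40/EDTA/Tris, treated with RNase A (1 h, 37 °C) then proteinase K (1 h, 50 °C). Phenol–chloroform extracted, precipitated with isopropanol. Run on a 1.8% agarose gel, ethidium bromide stained, UV read for the oligonucleosomal DNA ladder.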

DU-145 [4] = test: Induction of apoptosis in human DU145 cells using annexin V and propidium iodide staining at 5 uM after 48 hrs by flow cytometric analysis; format: functional; outline: as §1
DU-145 [5] = test: Induction of apoptosis in human DU145 cells assessed as late apoptotic cells at 10 uM after 24 hrs using annexin V and propidium iodide staining by flow cytometric analysis relative to control; format: functional; outline: as §1
DU-145 [6] = test: Induction of apoptosis in human DU145 cells assessed as late apoptotic cells at 10 uM after 72 hrs using annexin V and propidium iodide staining by flow cytometric analysis relative to control; format: functional; outline: as §1
DU-145 [7] = test: Cell cycle arrest in human DU145 cells assessed as accumulation at G2/M phase at 10 uM after 24 hrs using propidium iodide staining by flow cytometry (reference value: 31%); format: functional
DU-145 [8] = test: Induction of apoptosis in human DU145 cells assessed as necrotic cells at 10 uM after 24 hrs using annexin V and propidium iodide staining by flow cytometric analysis relative to control; format: functional; outline: as §1
DU-145 [9] = test: Induction of apoptosis in human DU145 cells assessed as late apoptotic cells at 10 uM after 48 hrs using annexin V and propidium iodide staining by flow cytometric analysis relative to control; format: functional; outline: as §1
DU-145 [10] = test: Cell cycle arrest in human DU145 cells assessed as accumulation at G1 phase at 10 uM after 24 hrs using propidium iodide staining by flow cytometry (reference value: 39%); format: functional
DU-145 [11] = test: Induction of apoptosis in human DU145 cells assessed as early apoptotic cells at 10 uM after 24 hrs using annexin V and propidium iodide staining by flow cytometric analysis relative to control; format: functional; outline: as §1
DU-145 [12] = test: Induction of apoptosis in human DU145 cells assessed as viable cells at 10 uM after 72 hrs using annexin V and propidium iodide staining by flow cytometric analysis relative to control; format: functional; details: DU-145, 72 h, read-out: Activity; outline: as §1
DU-145 [13] = test: Induction of apoptosis in human DU145 cells assessed as viable cells at 10 uM after 48 hrs using annexin V and propidium iodide staining by flow cytometric analysis relative to control; format: functional; details: DU-145, 48 h, read-out: Activity; outline: as §1
DU-145 [14] = test: Cell cycle arrest in human DU145 cells assessed as accumulation at G2/M phase at 10 uM after 48 hrs using propidium iodide staining by flow cytometry (reference value: 36%); format: functional
PC-3 [15] = test: Induction of apoptosis in human PC3 cells assessed as caspase-3 activation at 10 uM after 24 to 72 hrs by immunoblotting; format: functional, cell-based
Outline: (§3)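 Cells treated with 10 μM compound or DMSO over a time course. Lysed in Tris/NaCl/EDTA/deoxycholate/IGEPAL buffer, pH 7.5, with protease and phosphatase inhibitors. Protein measured by BCA and equal amounts immunoblotted. Membranes blocked in 5% milk, then probed overnight at 4 °C with anti-PARP-1 (200 ng/mL; full length 116 kDa, cleaved 89 kDa) or anti-cleaved caspase-3 (1:1000). GAPDH loading control, chemiluminescent detection.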

DU-145 [16] = test: Induction of apoptosis in human DU145 cells using annexin V and propidium iodide staining at 5 uM after 24 hrs by flow cytometric analysis; format: functional; outline: as §1
DU-145 [17] = test: Inhibition of mitosis in human DU145 cells assessed as abnormal mitosis at 10 uM after 48 hrs by fluorescent microscopy; format: functional, cell-based
Outline: (§4)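 DU145 plated at 2.5 × 10^4 on glass coverslips, 18 h. Then 10 μM compound for 24 or 48 h, or DMSO for 48 h. Fixed in 4% paraformaldehyde, permeabilized with 0.1% Triton X-100, blocked with 3% BSA. Stained with Alexa Fluor 488 anti-α-tubulin (60 min) and DAPI, then imaged by confocal microscopy for aberrant mitotic figures.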

DU-145 [18] = test: Induction of apoptosis in human DU145 cells assessed as viable cells at 10 uM after 24 hrs using annexin V and propidium iodide staining by flow cytometric analysis relative to control; format: functional; details: DU-145, 24 h, read-out: Activity; outline: as §1
PC-3 [19] = test: Antiproliferative activity against human PC3 cells at 10 uM; format: functional, cell-based
Outline: (§5)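 DU145 in DMEM and PC3 in F-12K, each with 10% FBS and penicillin/streptomycin, at 37 °C, 5% CO2. Compound added directly to the medium. Antiproliferative activity read after three days of treatment.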

DU-145 [20] = test: Induction of apoptosis in human DU145 cells assessed as PARP-1 cleavage at 10 uM after 24 hrs by immunoblotting; format: functional, cell-based; outline: as §3
DU-145 [21] = test: Cell cycle arrest in human DU145 cells assessed as accumulation at S phase at 10 uM after 24 hrs using propidium iodide staining by flow cytometry (reference value: 28%); format: functional
DU-145 [22] = test: Induction of apoptosis in human DU145 cells assessed as caspase-3 activation at 10 uM after 24 hrs by immunoblotting; format: functional, cell-based; outline: as §3
DU-145 [23] = test: Induction of apoptosis in human DU145 cells assessed as PARP-1 cleavage at 10 uM after 48 to 72 hrs by immunoblotting; format: functional, cell-based; outline: as §3
DU-145 [24] = test: Inhibition of colony formation in human DU145 cells at 2.5 to 10 uM after 10 days by clonogenic assay; format: functional, cell-based
Outline: (§6)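 DU145 or PC3 plated at 3 × 10^2 per well and adhered 18 h. Then 2.5, 5 or 10 μM compound, DMSO or medium alone. Grown 10 days until colonies were visible. Colonies fixed in 4% paraformaldehyde and stained with 0.25% crystal violet in 25% methanol.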

DU-145 [25] = test: Induction of apoptosis in human DU145 cells using annexin V and propidium iodide staining at 5 uM after 72 hrs by flow cytometric analysis; format: functional; outline: as §1
DU-145 [26] = test: Antiproliferative activity against human DU145 cells by SRB assay; format: functional
DU-145 [27] = test: Induction of apoptosis in human DU145 cells assessed as early apoptotic cells at 10 uM after 72 hrs using annexin V and propidium iodide staining by flow cytometric analysis relative to control; format: functional; outline: as §1
DU-145 [28] = test: Antiproliferative activity against human DU145 cells at 10 uM; format: functional, cell-based; outline: as §5
DU-145 [29] = test: Induction of apoptosis in human DU145 cells assessed as necrotic cells at 10 uM after 72 hrs using annexin V and propidium iodide staining by flow cytometric analysis relative to control; format: functional; outline: as §1
DU-145 [30] = test: Induction of cell death in human DU145 cells at 10 uM after 72 hrs by trypan blue exclusion assay; format: functional
Outline: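 DU145 left untreated, or given 10 μM compound or DMSO, for 72 h. All adherent and floating cells harvested, stained with trypan blue and counted at once. Result is % blue (nonviable) cells, mean of three independent experiments with standard error.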

PC-3 [31] = test: Induction of apoptosis in human PC3 cells assessed as PARP-1 cleavage at 10 uM after 24 to 72 hrs by immunoblotting; format: functional, cell-based; outline: as §3
DU-145 [32] = test: Cell cycle arrest in human DU145 cells assessed as accumulation at G1 phase at 10 uM after 48 hrs using propidium iodide staining by flow cytometry (reference value: 37%); format: functional
PC-3 [33] = test: Induction of apoptosis in human PC3 cells assessed as DNA fragmentation formation at 10 uM after 48 to 72 hrs […]; format: functional, cell-based; outline: as §2
DU-145 [34] = test: Inhibition of mitosis in human DU145 cells assessed as condensed chromosomes and mitotic spindles formation at 10 uM after 24 hrs by fluorescent microscopy; format: functional, cell-based; outline: as §4
PC-3 [35] = test: Inhibition of colony formation in human PC3 cells at 2.5 to 10 uM after 10 days by clonogenic assay; format: functional, cell-based; outline: as §6
DU-145 [36] = test: Induction of apoptosis in human DU145 cells assessed as caspase-3 activation at 10 uM after 48 to 72 hrs by immunoblotting; format: functional, cell-based; outline: as §3
DU-145 [37] = test: Cell cycle arrest in human DU145 cells assessed as accumulation at S phase at 10 uM after 48 hrs using propidium iodide staining by flow cytometry (reference value: 25%); format: functional

Structure (SMILES): C[C@@H]1CC[C@H]2[C@H]3[C@H](O[C@]4([C@]5(O)CC6(C)C(=O)OC5C[C@@]6(C)O)CC[C@@]31O4)[C@H]1O[C@]13CC=CC(=O)[C@]23C [PHYSANGULIDINE A]
- Activity (DU-145 [1]): 32.3%
- Activity (DU-145 [2]): 0.604%
- Activity (DU-145 [3]): Active
- Activity (DU-145 [4]): 9.2%
- Activity (DU-145 [5]): 3.71%
- Activity (DU-145 [6]): 28.4%
- Activity (DU-145 [7]): 49%
- Activity (DU-145 [8]): 0.77%
- Activity (DU-145 [9]): 13.9%
- Activity (DU-145 [10]): 8%
- Activity (DU-145 [11]): 7.44%
- viability at 10 µM (DU-145 [12]): 24.9%
- viability at 10 µM (DU-145 [13]): 53.2%
- Activity (DU-145 [14]): 66%
- Activity (PC-3 [15]): Active
- Activity (DU-145 [16]): 5.2%
- inhibition (DU-145 [17]): Active
- viability at 10 µM (DU-145 [18]): 88.1%
- inhibition (PC-3 [19]): Active
- Activity (DU-145 [20]): inactive
- Activity (DU-145 [21]): 37%
- Activity (DU-145 [22]): inactive
- Activity (DU-145 [23]): Active
- inhibition (DU-145 [24]): Active
- Activity (DU-145 [25]): 11.5%
- GI50 (DU-145 [26]): 3.6 µM
- Activity (DU-145 [27]): 46.4%
- inhibition (DU-145 [28]): Active
- Activity (DU-145 [29]): 0.308%
- Activity (DU-145 [30]): 90%
- Activity (PC-3 [31]): Active
- Activity (DU-145 [32]): 7%
- Activity (PC-3 [33]): Active
- inhibition (DU-145 [34]): Active
- inhibition (PC-3 [35]): Active
- Activity (DU-145 [36]): Active
- Activity (DU-145 [37]): 12%
